Not all results are given here.
Apaf-1 act: activators of human Apaf-1 apoptosome, primary screen, biochemical, DEVD-Rh110 fluorescence, uHTS; activity change, negative = activation, % at 20 µM; Apaf-1 apoptosome caspase-3 activation; stronger effect = lower value; AID 489031, 2010; Apoptotic protease-activating factor 1 (Homo sapiens), O14727; hit rate 0.31% among 330,000;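 active = activity change at or below -40% at 20 µM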
Target sequence (O14727 whole entry, looked up): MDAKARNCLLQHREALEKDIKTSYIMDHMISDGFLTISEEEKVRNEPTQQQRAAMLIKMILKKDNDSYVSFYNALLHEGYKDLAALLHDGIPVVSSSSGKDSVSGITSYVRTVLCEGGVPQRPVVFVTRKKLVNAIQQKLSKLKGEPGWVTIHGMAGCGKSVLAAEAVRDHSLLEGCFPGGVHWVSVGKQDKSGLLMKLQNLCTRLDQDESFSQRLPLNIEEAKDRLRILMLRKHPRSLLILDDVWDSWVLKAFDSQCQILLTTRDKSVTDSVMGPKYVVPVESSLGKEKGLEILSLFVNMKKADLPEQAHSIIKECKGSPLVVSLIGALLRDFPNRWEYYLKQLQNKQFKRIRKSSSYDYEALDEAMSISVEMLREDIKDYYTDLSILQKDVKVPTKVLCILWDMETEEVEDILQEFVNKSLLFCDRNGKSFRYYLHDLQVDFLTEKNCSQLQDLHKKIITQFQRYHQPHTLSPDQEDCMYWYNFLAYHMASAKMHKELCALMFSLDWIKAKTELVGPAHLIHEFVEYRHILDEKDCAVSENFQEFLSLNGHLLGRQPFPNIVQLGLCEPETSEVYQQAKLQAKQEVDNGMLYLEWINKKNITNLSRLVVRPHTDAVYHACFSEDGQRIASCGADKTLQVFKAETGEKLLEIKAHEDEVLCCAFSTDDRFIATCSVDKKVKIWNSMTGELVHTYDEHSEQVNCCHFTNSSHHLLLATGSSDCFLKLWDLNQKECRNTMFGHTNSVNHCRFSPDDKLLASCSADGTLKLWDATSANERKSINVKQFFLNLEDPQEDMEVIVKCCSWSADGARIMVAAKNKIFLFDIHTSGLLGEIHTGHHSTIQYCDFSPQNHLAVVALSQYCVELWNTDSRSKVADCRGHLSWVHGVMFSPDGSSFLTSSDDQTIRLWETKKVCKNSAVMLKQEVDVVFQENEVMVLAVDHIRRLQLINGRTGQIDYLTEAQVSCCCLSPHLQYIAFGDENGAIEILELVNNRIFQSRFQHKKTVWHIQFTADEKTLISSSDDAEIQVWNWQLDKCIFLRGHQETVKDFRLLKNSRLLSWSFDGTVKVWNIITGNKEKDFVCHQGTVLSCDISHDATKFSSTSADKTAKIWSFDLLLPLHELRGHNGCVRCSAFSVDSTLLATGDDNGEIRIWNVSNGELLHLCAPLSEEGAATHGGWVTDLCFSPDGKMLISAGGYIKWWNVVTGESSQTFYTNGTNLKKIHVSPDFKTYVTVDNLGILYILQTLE
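Material: reconstituted apoptosome of Apaf-1, cytochrome c, caspase-9, procaspase-3; times: 30 min preincubation, 50 min reaction, room temperature; measured by: fluorescence, 540 nm emission, 480 nm excitation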
Rh110 interf act: Rh110 fluorescence interference by putative Apaf-1 activators, confirmation, artefact control for Apaf-1 activator project, biochemical, 20 µM; fluorescence interference (activity change), % at 20 µM, hits read low; quenched caspase reaction, Ex480/Em540; 980 tested, under 10 active; shares compounds with Apaf-1 act;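 active = mean activity change at or below -40% when tested at 20 µM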
Apaf-1 act conf: Apaf-1 activators, single-dose retest, confirmation, biochemical, fluorescence, DEVD-Rh110, 20 µM; shares compounds with Apaf-1 act; reconstituted apoptosome caspase-3 activity; stronger effect = lower value; activity change, negative = activation, % at 20 µM; hit rate 5% among 980;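 active = mean activity change at or below -40%, meaning activation of 40% or more, at 20 µM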
Fluor interf act: fluorescence interference of Apaf-1 activator hits, dose response, artefact control for Apaf-1 activator project. shares compounds with Apaf-1 act. fluorescence interference counterscreen, Apaf-1 activator assay. EC50, µM. 55 tested, under 10 active; call rule not given here
Large screens that a line does not name were inactive (follow-up assays come after a bar, where shown).

CC(=O)c1ccc2c(c1)C1C=CCC1C(c1ccncc1)N2 (stereo not drawn)	none
CC1CN(CCC(=O)Nc2ccc3c(c2)CCC3)CC(C)O1 (stereo not drawn)	Apaf-1 act -85.3 | Rh110 interf act inactive | Apaf-1 act conf inactive
CCOC(=O)c1ccc(N2CSC3=C(C#N)C(c4ccc(OC)cc4OC)CC(=O)N3C2)cc1 (stereo not drawn)	none
CCCN(CC(=O)Nc1ccccc1C)C(=O)C1CCN(c2ncnc3sc(C)c(C)c23)CC1	none
CC(=O)[C@@H]1[C@@H]2C(=O)N(c3ccc(F)c(Cl)c3)C(=O)[C@@H]2C2c3ccccc3C=CN21 (stereo partly drawn)	none
Cc1ccc2cc(C(c3nnnn3Cc3ccccc3)N3CCc4ccccc43)c(=O)[nH]c2c1 (stereo not drawn)	none
COC(=O)C1=C(C)N(Cc2ccccc2)C(=NCc2ccc(OC)cc2)N[C@H]1c1ccccc1	none
CN(CC(=O)Nc1ccc(Cl)cc1)C(=O)c1sccc1-c1ccccc1	none
C1CCC(C(CC2CCCCN2)C2CCCCC2)CC1 (stereo not drawn)	none
O=C1CC(=Nc2ccccc2)NN1c1ccccc1	none
Oc1ccc(/C=N/Nc2cc(N3CCCC3)nc(N3CCCC3)n2)cc1O	none
CC(C)c1ccccc1OCC(=O)N(C)CC(=O)Nc1ccc(F)cc1	Apaf-1 act -505 | Rh110 interf act inactive | Apaf-1 act conf inactive
Cc1cccc2sc(N(CCCN(C)C)C(=O)c3ccc(S(=O)(=O)N4CCc5ccccc5C4)cc3)nc12	none
COc1cc(/C=C/c2cc[n+](C)cc2)ccc1OCC(=O)Nc1ccc(Cl)c(Cl)c1	none
COc1ccc(/C=N/n2c(C)nc3sc(C)c(C)c3c2=O)cc1OC	Apaf-1 act -145 | Rh110 interf act inactive | Apaf-1 act conf inactive
CN(C)CCCN(C(=O)c1ccc(S(=O)(=O)N2CCCC2)cc1)c1nc2ccc(Br)cc2s1	none
CCCCCc1cc(=O)oc2c(C(CCN3CCCCC3)c3ccc4c(c3)OCO4)c(OC)cc(OC)c12 (stereo not drawn)	none
COC(=O)CCC(=O)N1CN2CN(C(=O)CCC(=O)OC)CC([N+](=O)[O-])(C2)C1	Apaf-1 act -152 | Rh110 interf act inactive | Apaf-1 act conf inactive
CCOc1ccc(C(=O)Nc2sc3c(c2C(=O)OC)CC(C)(C)NC3(C)C)cc1	none
COc1cc2sc3ccc(-c4ccc(N(C)C)nc4)cc3c(=O)c2cc1OC	none
CC1=CC(=C(C#N)c2nc3ccccc3s2)C=C(C)N1c1ccc(F)cc1	none
Cc1cc(C)c(S(=O)(=O)Nc2ccc3c4c(cccc24)CC3)c(C)c1	none
COCCn1c(N)c(C(=O)OCc2ccccc2)c2nc3ccccc3nc21	none
CCOC(=O)C1=C(COC(=O)c2ccc([N+](=O)[O-])s2)NC(=O)NC1C (stereo not drawn)	none
CCN(CC)S(=O)(=O)c1cccc(NC(=O)C2SC(=Nc3ccc(C)cc3C)C(C(=O)NCC3CCCO3)=C2N)c1 (stereo not drawn)	none
Cc1cc(NC(=O)c2cccc(S(=O)(=O)N3CCOCC3)c2)no1	Apaf-1 act -50 | Rh110 interf act inactive | Apaf-1 act conf inactive
Cc1cccc(CN2C(=O)c3ccccc3Sc3ccc(C(=O)O)cc32)c1	Apaf-1 act -53 | Rh110 interf act inactive | Apaf-1 act conf inactive
Cn1c(=O)[nH]c(=O)c2c1nc(Br)n2CC(O)COc1ccccc1 (stereo not drawn)	Apaf-1 act -50 | Rh110 interf act inactive | Apaf-1 act conf inactive
Nc1nn2c(-c3ccccc3)cc(=O)[nH]c2c1N=Nc1ccc(O)cc1	none
CN1CCc2cccc3c2[C@@H]1Cc1ccc(O)c(O)c1-3	none
O[C@@H](c1cc(C(F)(F)F)nc2c(C(F)(F)F)cccc12)[C@H]1CCCCN1	none
CCOC(=O)C(C(=O)OCC)c1cc(Br)c2noc3c2c1C(=O)c1ccccc1-3	none
COCCNC(=O)c1cc2nc(-c3ccccc3)cc(C)n2n1	Apaf-1 act -169 | Rh110 interf act inactive | Apaf-1 act conf inactive
CN(C)C/C=C/C(=O)Nc1cccc(-c2c[nH]c3ncnc(Oc4ccc(NC(=O)CC(=O)Nc5ccc(F)cc5)cc4F)c23)c1	none
CC1(OC(=O)C2CCCC2)C(=O)C=C2C=C(c3ccsc3)N(CCCCO)C=C2C1=O (stereo not drawn)	none
Cc1ccc(-n2c(SCC(=O)Nc3cc(C)on3)nc3c([nH]c4ccccc43)c2=O)cc1	none
O=C(Nc1ccccn1)c1ccc2ccccc2c1O	none

Assay outcomes deposited in PubChem BioAssay by Sanford-Burnham Center for Chemical Genomics.
